Shown are actives, neighbours in structure and some others; about 6.3% of the full set was active somewhere.
SF-1 act = SF-1 (human) activation; Q13285; actives 1.9% (n = 65,000); activation, % at 10 µM; CHO-K1 Gal4-SF-1 LBD luciferase reporter; % increase over DMSO SF-1-specific signal; AID 522;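 active = activation above the mean activation of all tested compounds plus 3 SD, cut at about 50% in these data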
Target sequence (Q13285 whole entry, looked up, the tested form may be a part): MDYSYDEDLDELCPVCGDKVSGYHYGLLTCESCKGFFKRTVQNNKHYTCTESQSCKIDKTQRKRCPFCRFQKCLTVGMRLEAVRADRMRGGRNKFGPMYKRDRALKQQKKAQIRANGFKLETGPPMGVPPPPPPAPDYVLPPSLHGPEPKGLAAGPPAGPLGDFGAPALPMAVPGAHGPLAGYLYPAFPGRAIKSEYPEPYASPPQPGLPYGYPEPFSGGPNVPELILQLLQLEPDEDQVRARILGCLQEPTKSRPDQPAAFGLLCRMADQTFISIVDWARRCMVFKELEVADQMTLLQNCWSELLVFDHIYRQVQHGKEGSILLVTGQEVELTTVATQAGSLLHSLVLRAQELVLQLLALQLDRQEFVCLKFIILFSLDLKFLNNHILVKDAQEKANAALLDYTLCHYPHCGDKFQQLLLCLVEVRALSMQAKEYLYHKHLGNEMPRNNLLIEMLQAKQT
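Compound – one dose, 10 µM compound, 1% DMSO · Test system – transient Gal4-SF-1 LBD reporter, CHO-K1 · Input – 4,000 cells in each well · Read-out basis – percent activation relative to DMSO median and mock-transfected background · Replicates – single measurement per compound · Technique – steady-glow luciferase luminescence, read after 15 min reagent incubation · Timing – 20 h compound treatment, 37 °C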
M1 antagonist = antagonists of rat M1 muscarinic receptor | B-score at 10 µM | P08482 | AID 628 | CHO-M1 cells, Fluo-4 calcium, ACh EC80 antagonist mode; hits give low values | actives 3.4% (n = 64,000);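 active = calcium fluorescence response, raw or row-and-column corrected B-score, differing from the plate sample mean either way at a set confidence level, mostly lower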
RORa activator = RORA (human) activation | AID 560 | P35398 | actives 1.5% (n = 65,000) | CHO-K1 Gal4-RORA LBD luciferase reporter, luminescence; percent increase over mock-subtracted basal signal | activation, % at 10 µM;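 active = activation above the mean of all tested compounds plus 3 SD, cut at about 49% in these data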
MT1-MMP txn act = activates MT1-MMP transcription. HT1080 MT1-MMP promoter luciferase reporter, luminescence, overnight; hits give high values. activation factor at 10 µM. actives 0.16% (n = 86,000);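 active = activation factor of at least 2 for MT1-MMP transcription at 10 µM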
M1 ag = activates the M1 muscarinic receptor | B-score at 10 µM | CHO-M1 cells, Fluo-4 calcium fluorescence, agonist mode; hits give high values | actives 3% (n = 64,000);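 active = fluorescence rise, raw or as B-score row- and column-corrected plate score, outside the 99.7% band of its plate's samples, either direction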
Large screens that a line does not name were inactive.

O=c1c(-c2ccc(F)cc2)coc2c3c(ccc12)OCCO3	SF-1 act 63
COc1ccc(-c2csc(NC(=O)C3CCCO3)n2)cc1 (configuration not stated)	SF-1 act 63.6
CC1(C)Cc2c(sc(NC(=O)c3ccco3)c2C(=O)O)CO1	none (no result: SF-1 act, M1 antagonist, RORa activator, M1 ag)
O=C(Cn1cnc2ccccc2c1=O)Nc1ccc2c(c1)OCCO2	SF-1 act 59
CSc1ccc(-c2cc(=O)c3ccccc3o2)cc1	SF-1 act 63
CCN(CC)C(=O)Oc1ccc2c(=O)c(-c3ccccc3)coc2c1	RORa activator 82
COc1ccc(CC(=O)Nc2cc(C)ccn2)cc1	none
COCCNC(=O)c1noc2c1CCc1cc(OC)ccc1-2	SF-1 act 72.0
O=C(Nc1ccc(Cl)cc1)N1CCC(c2nc(-c3cccs3)no2)CC1	M1 ag -2.47
CC1CCCC(C)N1C(=O)c1cc(-c2cccs2)on1 (configuration not stated)	RORa activator 61
CC(C)(C)NC(=O)C12CCC(C)(c3nc4ccccc4nc31)C2(C)C (configuration not stated)	none (no result: SF-1 act, M1 antagonist, RORa activator, M1 ag)
CC1(C)CC(=O)C(C=Nc2ccccc2)=C(O)C1	SF-1 act 63.9
Cc1ccc(Nc2ncnc3nc[nH]c23)cc1Cl	RORa activator 66.9 (no result: MT1-MMP txn act)
COc1ccc(-n2nc(C(=O)NCC(=O)N3CCN(c4ccccn4)CC3)c3ccccc3c2=O)cc1	SF-1 act 60.5
COc1ccc2nc(NC(=O)CN(c3ccc(C)cc3)S(=O)(=O)c3c(C)nn(C)c3C)sc2c1	none
Cc1cc2nc(SC(C)C(=O)O)[nH]c2cc1C (configuration not stated)	none
COc1ccc(NC(=O)Nc2cccc(C)n2)cc1	SF-1 act 64
O=C(Oc1ccc(-c2nnco2)cc1)N1CCCCC1	none
CC(C)C1C(C#N)=C(N)Oc2n[nH]c(-c3ccccc3)c21 (configuration not stated)	M1 antagonist 1.3
CCC1(CC)C(=O)NN(c2ccccc2)C1=O	none (no result: SF-1 act, M1 antagonist, RORa activator, M1 ag)
S=C(c1ccc(-c2cccc(Cl)c2)o1)N1CCOCC1	RORa activator 61
Cc1cccc(Nc2ncc3c(n2)CC(C)CC3=O)c1 (configuration not stated)	SF-1 act 72, RORa activator 72
O=C(Nc1nc2ccc(S(=O)(=O)N3CCCC3)cc2s1)c1cccs1	RORa activator 52
COc1ccccc1Oc1coc2cc(O)ccc2c1=O	none
CCOC(=O)C1=CN(C)C=C(C(=O)OCC)C1c1ccsc1	M1 antagonist 2.2
O=C(C1CC(c2ccc(F)cc2)=NO1)N1CCCCC1 (configuration not stated)	SF-1 act 55
COc1cccc(NC(=O)c2ccccc2-c2nc(-c3ccccc3)no2)c1	none
COc1cccc(NC=C2C(=O)OC(C)(C)OC2=O)c1	none
CSCCNC(=O)c1ccc(C(C)(C)C)cc1	SF-1 act 73, RORa activator 73
CCC1=C2CC[C@H]3C(=O)NC(=O)[C@H]3[C@H]2[C@@]2(C)C(=NCCc3c[nH]c4ccccc34)OC(=O)N2C1=O	none (no result: SF-1 act, M1 antagonist, RORa activator, M1 ag)
COc1ccccc1CN1C(=O)C2CC=CCC2C1=O (configuration not stated)	none
Cc1ccc(S(=O)(=O)N2CCN(S(C)(=O)=O)CC2)cc1	none (no result: SF-1 act, M1 antagonist, RORa activator, M1 ag)
Clc1ccccc1-c1nc(-c2cccnc2)no1	none
CCCCn1c(NC(=O)c2ccccc2)c(C#N)c2nc3ccccc3nc21	none (no result: M1 antagonist, M1 ag)
O=C1C(=O)N(CCCn2ccnc2)C(c2cccnc2)/C1=C(/O)c1ccc(Cl)cc1 (configuration not stated)	none (no result: M1 antagonist, M1 ag)
CC(=O)Nc1ccc(Nc2ncnc3c2cnn3-c2cccc(C)c2)cc1	RORa activator 66
Fc1ccc2nc3[nH]c4ccccc4c3nc2c1	SF-1 act 90
Cc1ccc(C2C=C(c3ccc4c(c3)OCO4)Nc3ncnn32)cc1 (configuration not stated)	none
COc1ccc(-c2nnc(SCC(=O)Nc3ncc(C)s3)n2-c2ccccc2)cc1OC	none
